Results on 6 compounds are retold here after ChEMBL document CHEMBL4043235, “Design, semisynthesis and potent cytotoxic activity of novel 10-fluorocamptothecin derivatives” (Bioorg Med Chem Lett, 2017).

Holding throughout (assay type): functional, cell-based
One assay deals with A549. The assay is described as follows: Cytotoxicity against human A549 cells after 72 hrs by SRB assay. As to conditions: A549, 72 h. The essentials: (§1)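 Cells seeded at 3–5 × 10^3 per well in RPMI-1640 with 10% FBS holding various sample concentrations. Exposure 72 h. Attached cells fixed with cold 50% trichloroacetic acid for 30 min, then stained with 0.04% SRB for 30 min. Bound dye solubilized in 10 mM Tris-base, absorbance read at 515 nm. Three or more experiments; IC50 given as mean with standard deviation.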
Background: The SRB assay estimates cell density from bound dye.

Another assay has as its system MDA-MB-231. In words: Cytotoxicity against human MDA-MB-231 cells after 72 hrs by SRB assay. The settings on record: MDA-MB-231, 72 h. The essentials: as §1
The test system of the next assay is KB. In words: Cytotoxicity against human KB cells after 72 hrs by SRB assay. The essentials:
as §1

A short description of assay [1]: Cytotoxicity against human KBVIN cells after 72 hrs by SRB assay. In short, it runs like this: as §1
In a further assay the test system is MCF7. In words: Cytotoxicity against human MCF7 cells after 72 hrs by SRB assay. The settings on record: MCF7, 72 h. In short, it runs like this:
as §1

Some results are limits rather than exact numbers.

Broadly, the IC50 is the concentration needed to halve the response being measured. Read a high IC50 as weaker potency in that assay. Consider `CCc1c2c(nc3ccc(F)cc13)-c1cc3c(c(=O)n1C2)COC(=O)[C@]3(O)CC`, for which the concentration for half-maximal inhibition (IC50) in the assay on A549 stood at 9.91 nM; in the assay with MDA-MB-231, 319 nM; with KB, 69.6 nM; in assay [1] it was 67 nM; with MCF7, 76.9 nM.
The corresponding values for `CCc1c2c(nc3ccc(F)cc13)-c1cc3c(c(=O)n1C2)COC(=O)[C@@]3(CC)OC(=O)CN/C(Cc1ccc(OC)cc1)=N/S(=O)(=O)c1ccc(C)cc1` are 8.72 nM, 238 nM, 47 nM, 99.2 nM and 80.8 nM.
The like results for `CC[C@@]1(O)C(=O)OCc2c1cc1n(c2=O)Cc2cc3cc(F)ccc3nc2-1` were, in that order, 58.6 nM, 579 nM, 185 nM, 2950 nM and 431 nM.
The corresponding values for `CC[C@@]1(OC(=O)CN/C(Cc2ccc(OC)cc2)=N/S(=O)(=O)c2ccc(C)cc2)C(=O)OCc2c1cc1n(c2=O)Cc2cc3cc(F)ccc3nc2-1` are 62.2 nM, 601 nM, 280 nM, 497 nM and 649 nM.
As for `CCc1c2c(nc3ccc(OC(=O)N4CCC(N5CCCCC5)CC4)cc13)-c1cc3c(c(=O)n1C2)COC(=O)[C@]3(O)CC` [IRINOTECAN], the IC50 was 15600 nM with MDA-MB-231, 7990 nM in the assay on KB and more than 20000 nM in assay [1].
Consider `CC[C@@]1(O)C(=O)OCc2c1cc1n(c2=O)Cc2cc3c(CN(C)C)c(O)ccc3nc2-1` [TOPOTECAN], for which the IC50 in the assay on A549 was found to be 112 nM; in the assay on MDA-MB-231, 773 nM; with KB, 102 nM; in the assay on MCF7 it was 666 nM.
